Laboratory results published in ChEMBL document CHEMBL1155001, “Design, synthesis of novel peptidomimetic derivatives of 4-HPR for rhabdoid tumors” (Bioorg Med Chem Lett, 2008).
pIC50: −log10 of the molar value.

Experiments:
Type in all cases: functional, cell-based
[1] = Cytotoxicity against human MON cells assessed as cell survival after 3 days by MTS assay; conditions: 72 h
How it was run: (§1)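 INI1-deficient MON rhabdoid tumor cells were grown in RPMI 1640 with 10% FBS, 2 mM L-glutamine, penicillin and streptomycin at 37 °C in 5% CO2. Survival was read by MTS after 3 days. Relative IC50 was taken from a sigmoidal variable-slope fit of % inhibition vs log concentration.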

[2] = Cytotoxicity against INI1 gene deficient human MON cells assessed as cell survival after 3 days by MTS assay; conditions: 72 h; how it was run: as §1
G-401 = test: Cytotoxicity against human G401 cells assessed as cell survival after 3 days by MTS assay; conditions: G-401, 72 h
[3] = Cytotoxicity against human STM cells assessed as cell survival after 3 days by MTS assay; conditions: 72 h

Q: Which results are given for CC1=C(/C=C/C(C)=C/C=C/C(C)=C/C(=O)Nc2ccc(O)cc2)C(C)(C)CCC1 [FENRETINIDE]?
A: pIC50 [1]: 4.92; pIC50 [2]: 4.83; pIC50 (G-401): 5.30; pIC50 [3]: 5.30

Q: With CCC1=C(C)/C(=C/c2ccc(C(=O)Nc3ccc(O)c(Cl)c3)cc2)CCC1(C)C as the compound, how does the pIC50 [2] read?
A: 4.98

Q: With CCC1=C(C)/C(=C/c2ccc(C(=O)O)cc2)CCC1(C)C as the compound, how does the pIC50 [2] read?
A: < 4.30

Q: With CCC1=C(C)/C(=C/c2ccc(C(=O)Nc3ccc(O)c(F)c3)cc2)CCC1(C)C as the compound, how does the pIC50 [2] read?
A: 4.89

Q: With CCC1=C(C)/C(=C/c2ccc(C(=O)Nc3ccc(CO)cc3)cc2)CCC1(C)C as the compound, how does the pIC50 [2] read?
A: 4.54

Q: With CCC1=C(C)/C(=C/c2ccc(C(=O)Nc3ccc(O)cc3O)cc2)CCC1(C)C as the compound, how does the pIC50 [2] read?
A: 4.33

Q: With CCC1=C(C)/C(=C/c2ccc(C(=O)Nc3ccc(O)c(I)c3)cc2)CCC1(C)C as the compound, how does the pIC50 [2] read?
A: 5.50
